This passage reports inhibition and IC50 results from ChEMBL document CHEMBL4406821, “Novel dual inhibitors targeting CDK4 and VEGFR2 synergistically suppressed cancer progression and angiogenesis” (Eur J Med Chem, 2019).

Test [1] has as its target Vascular endothelial growth factor receptor 2 (Homo sapiens, UniProt P35968). The test is described as follows: Inhibition of recombinant human VEGFR2 (790 to end residues) using myelin ba as substrate at 1 uM incubated for 40 mins by [gamma-33P]-ATP based radiometric assay relative to control. The procedure, abridged: (§1)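 Kinase panel profiling at 1 μM performed by Eurofins KinaseProfiler; percent inhibition reported as mean of two independent experiments.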

In test [2] the target is CDK4/Cyclin D3 (Homo sapiens) (UniProt P11802+P30281). The test is described as follows: Inhibition of recombinant full length human CDK4/Cyclin D3 using Rb-fragmen as substrate at 1 uM incubated for 40 mins by [gamma-33P]-ATP based radiometric assay relative to control. Type of test: protein-complex assay. In short, it runs like this:
as §1

A further test concerns HeLa. The test is described as follows: Antiproliferative activity against human HeLa cells assessed as reduction in cell viability measured after 72 hrs by CCK8 assay. Type of test: functional, cell-based. In short, it runs like this:
(§2)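 Cells were seeded at 3×10³ cells/well and exposed to a range of concentrations or vehicle for 72 h. Viability was read by CCK-8 at 450 nm, with DMSO as blank and five replicates per sample. IC50 was calculated from the dose-response.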
(In general: Tetrazolium dyes change colour on reduction, which living cells bring about.)

A further test has as its system T47D. The test is described as follows: Antiproliferative activity against human T47D cells assessed as reduction in cell viability measured after 72 hrs by CCK8 assay. Format: functional, cell-based. The procedure, abridged:
as §2

Vascular endothelial growth factor receptor 2, sequence (P35968 whole entry): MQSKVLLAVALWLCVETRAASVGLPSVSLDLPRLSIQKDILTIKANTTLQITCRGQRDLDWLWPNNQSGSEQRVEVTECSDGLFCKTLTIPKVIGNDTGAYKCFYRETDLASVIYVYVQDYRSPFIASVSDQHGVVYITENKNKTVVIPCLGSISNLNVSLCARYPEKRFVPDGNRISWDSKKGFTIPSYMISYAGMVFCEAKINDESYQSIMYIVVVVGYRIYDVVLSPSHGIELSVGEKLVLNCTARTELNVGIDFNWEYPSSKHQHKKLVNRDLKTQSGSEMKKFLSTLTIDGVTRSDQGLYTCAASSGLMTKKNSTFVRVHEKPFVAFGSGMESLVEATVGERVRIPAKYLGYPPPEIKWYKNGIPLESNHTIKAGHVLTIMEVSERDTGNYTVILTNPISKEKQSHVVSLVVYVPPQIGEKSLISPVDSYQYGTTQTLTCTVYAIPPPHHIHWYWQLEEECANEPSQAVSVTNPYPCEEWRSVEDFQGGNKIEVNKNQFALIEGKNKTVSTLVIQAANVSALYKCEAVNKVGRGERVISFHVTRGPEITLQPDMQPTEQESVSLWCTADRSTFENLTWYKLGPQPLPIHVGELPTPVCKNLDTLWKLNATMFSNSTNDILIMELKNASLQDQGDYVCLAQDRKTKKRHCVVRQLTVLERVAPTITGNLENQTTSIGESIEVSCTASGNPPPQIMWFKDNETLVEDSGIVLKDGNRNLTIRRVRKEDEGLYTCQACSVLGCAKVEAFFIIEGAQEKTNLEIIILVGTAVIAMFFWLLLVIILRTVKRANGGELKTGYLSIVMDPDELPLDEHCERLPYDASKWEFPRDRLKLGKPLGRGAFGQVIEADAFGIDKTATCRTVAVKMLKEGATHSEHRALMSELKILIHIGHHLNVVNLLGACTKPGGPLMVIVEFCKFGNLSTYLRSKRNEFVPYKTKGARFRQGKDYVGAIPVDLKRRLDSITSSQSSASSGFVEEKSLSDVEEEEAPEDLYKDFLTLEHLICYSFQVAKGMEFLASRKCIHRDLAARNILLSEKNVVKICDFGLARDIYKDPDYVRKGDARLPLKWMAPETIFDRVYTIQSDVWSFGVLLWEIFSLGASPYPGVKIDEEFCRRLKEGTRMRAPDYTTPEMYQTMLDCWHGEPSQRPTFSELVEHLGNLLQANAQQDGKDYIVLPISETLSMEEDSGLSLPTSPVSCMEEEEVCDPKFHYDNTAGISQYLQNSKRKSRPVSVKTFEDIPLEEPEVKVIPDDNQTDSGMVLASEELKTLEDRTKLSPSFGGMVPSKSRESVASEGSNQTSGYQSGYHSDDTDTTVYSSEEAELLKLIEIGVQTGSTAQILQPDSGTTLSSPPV

Usually inhibition stands for the share of the control response that was lost under treatment. On to `CC(C)n1nnc2ccc(-c3nc(Nc4ccc(NC(=O)C5(C(=O)Nc6cccc(Cl)c6)CC5)cc4)ncc3F)cc21`, for which the inhibition was 60% in test [1] and 50% in test [2].

Take `Cc1nc2c(F)cc(-c3nc(Nc4ccc(CNC(=O)C5(C(=O)Nc6ccc(Cl)cc6)CC5)cc4)ncc3F)cc2n1C(C)C`: the inhibition came to 91% in test [1] and 88% in test [2].

On to `CC(C)n1nnc2ccc(-c3nc(Nc4ccc(NC(=O)C5(C(=O)Nc6cccc(F)c6)CC5)cc4)ncc3F)cc21`, for which the inhibition was 69% in test [1] and 79% in test [2].

As for `Cc1nc2c(F)cc(-c3nc(Nc4ccc(NC(=O)C5(C(=O)Nc6cccc(C(F)(F)F)c6)CC5)cc4)ncc3F)cc2n1C(C)C`, the inhibition in test [1] was 80%; in test [2], 31%.

Regarding `Cc1nc2c(F)cc(-c3nc(Nc4ccc(NC(=O)C5(C(=O)Nc6cccc(Br)c6)CC5)cc4)ncc3F)cc2n1C(C)C`, the inhibition was 90% in test [1] and 83% in test [2].

One may read the IC50 as the concentration needed to halve the response being measured. For `Cc1ccc(NC(=O)C2(C(=O)NCc3ccc(Nc4ncc(F)c(-c5cc(F)c6nc(C)n(C(C)C)c6c5)n4)cc3)CC2)cc1`, the inhibition amounted to 95% in test [1] and 97% in test [2]. The concentration for half-maximal inhibition (IC50) in the test with HeLa turned out to be 252 nM; in the test with T47D, 771 nM.

In the case of `CC(C)n1nnc2ccc(-c3nc(Nc4ccc(NC(=O)C5(C(=O)Nc6cccc(Br)c6)CC5)cc4)ncc3F)cc21`, the inhibition in test [1] turned out to be 55%; in test [2], 34%.

On to `CC(C)n1nnc2ccc(-c3nc(Nc4ccc(NC(=O)C5(C(=O)Nc6ccc(Cl)c(C(F)(F)F)c6)CC5)cc4)ncc3F)cc21`, for which the inhibition worked out at 41% in test [1] and 8% in test [2].

Turning to `Cc1cccc(NC(=O)C2(C(=O)Nc3ccc(Nc4ncc(F)c(-c5ccc6nnn(C(C)C)c6c5)n4)cc3)CC2)c1`, the inhibition worked out at 73% in test [1] and 75% in test [2].

For `CN(C)C(=O)c1cc2cnc(Nc3ccc(NC(=O)C4(C(=O)Nc5ccc(F)cc5)CC4)cc3)nc2n1C1CCCC1`, the inhibition in test [1] is 0%.

Consider `CC(C)n1nnc2ccc(-c3nc(Nc4ccc(NC(=O)C5(C(=O)Nc6ccc(F)cc6)CC5)cc4)ncc3F)cc21`, for which the inhibition was determined as 84% in test [1] and 69% in test [2].

In the case of `Cc1nc2c(F)cc(-c3nc(Nc4ccc(NC(=O)C5(C(=O)Nc6ccc(F)cc6)CC5)cc4)ncc3F)cc2n1C(C)C`, the inhibition in test [1] worked out at 91%; in test [2], 98%. In addition, the results for the IC50 in the test on HeLa and in the test on T47D were 191 nM and 25.5 nM, respectively.

Regarding `Cc1cccc(NC(=O)C2(C(=O)Nc3ccc(Nc4ncc(F)c(-c5cc(F)c6nc(C)n(C(C)C)c6c5)n4)cc3)CC2)c1`, the inhibition turned out to be 95% in test [1] and 97% in test [2]. The half-maximal inhibitory concentration (IC50) in the test with HeLa was 178 nM; in the test on T47D, 202 nM.

Turning to `Cc1nc2c(F)cc(-c3nc(Nc4ccc(NC(=O)C5(C(=O)Nc6cccc(F)c6)CC5)cc4)ncc3F)cc2n1C(C)C`, the inhibition was found to be 90% in test [1] and 96% in test [2]. The IC50 with HeLa was found to be 106 nM; in the test on T47D it was 29.3 nM.

As for `Cc1nc2c(F)cc(-c3nc(Nc4ccc(NC(=O)C5(C(=O)Nc6ccc(C(F)(F)F)cc6)CC5)cc4)ncc3F)cc2n1C(C)C`, the inhibition in test [1] was found to be 80%; in test [2], 74%.

Consider `CC(C)n1nnc2ccc(-c3nc(Nc4ccc(NC(=O)C5(C(=O)Nc6ccc(C(F)(F)F)cc6)CC5)cc4)ncc3F)cc21`, for which the inhibition in test [1] is 56%; in test [2], 31%.

Take `CC(C)n1nnc2ccc(-c3nc(Nc4ccc(NC(=O)C5(C(=O)Nc6ccc(Br)cc6)CC5)cc4)ncc3F)cc21`: the values for the inhibition in test [1] and in test [2] were 52% and 24%, respectively.

`Cc1nc2c(F)cc(-c3nc(Nc4ccc(NC(=O)C5(C(=O)Nc6ccc(Cl)c(C(F)(F)F)c6)CC5)cc4)ncc3F)cc2n1C(C)C`: the inhibition in test [1] is 68%; in test [2] it was 34%.

With `CC(C)n1nnc2ccc(-c3nc(Nc4ccc(NC(=O)C5(C(=O)Nc6ccc(Cl)cc6)CC5)cc4)ncc3F)cc21`, the results for the inhibition in test [1] and in test [2] were 59% and 21%, respectively.

As to `CC(C)n1nnc2ccc(-c3nc(Nc4ccc(NC(=O)C5(C(=O)Nc6cccc(C(F)(F)F)c6)CC5)cc4)ncc3F)cc21`, the inhibition was 46% in test [1] and 13% in test [2].

For `Cc1nc2c(F)cc(-c3nc(Nc4ccc(NC(=O)C5(C(=O)Nc6ccc(Br)cc6)CC5)cc4)ncc3F)cc2n1C(C)C`, the inhibition in test [1] is 91%; in test [2], 90%. Also, the IC50 worked out at 597 nM with HeLa and 120 nM in the test with T47D.

As for `Cc1nc2c(F)cc(-c3nc(Nc4ccc(CNC(=O)C5(C(=O)Nc6ccc(Cl)c(C(F)(F)F)c6)CC5)cc4)ncc3F)cc2n1C(C)C`, the inhibition in test [1] came out at 57%; in test [2], 51%.

On to `Cc1ccc(NC(=O)C2(C(=O)Nc3ccc(Nc4ncc(F)c(-c5ccc6nnn(C(C)C)c6c5)n4)cc3)CC2)cc1`, for which the inhibition in test [1] is 78%; in test [2] it was 81%.

For `Cc1nc2c(F)cc(-c3nc(Nc4ccc(CNC(=O)C5(C(=O)Nc6ccc(C(F)(F)F)cc6)CC5)cc4)ncc3F)cc2n1C(C)C`, the inhibition in test [1] was determined as 74%; in test [2], 37%.

For the compound `Cc1nc2c(F)cc(-c3nc(Nc4ccc(NC(=O)C5(C(=O)Nc6ccc(Cl)cc6)CC5)cc4)ncc3F)cc2n1C(C)C`, the figures for the inhibition in test [1] and in test [2] were 74% and 76%, respectively.

On to `Cc1nc2c(F)cc(-c3nc(Nc4ccc(CNC(=O)C5(C(=O)Nc6ccc(Br)cc6)CC5)cc4)ncc3F)cc2n1C(C)C`, for which the inhibition in test [1] worked out at 90%; in test [2], 93%. Also, the concentration for half-maximal inhibition (IC50) was 330 nM with HeLa and 109 nM in the test on T47D.

For `Cc1nc2c(F)cc(-c3nc(Nc4ccc(NC(=O)C5(C(=O)Nc6cccc(Cl)c6)CC5)cc4)ncc3F)cc2n1C(C)C`, the inhibition was 90% in test [1] and 74% in test [2].
